Data: ChEMBL document CHEMBL3259728, “Design, synthesis and biological evaluation of some novel substituted quinazolines as antitumor agents” (2014)

Tested on: DU-145
Experiment: Growth inhibition of human DU145 cells at 10 uM after 48 hrs by SRB assay
Format: functional
Conditions: DU-145, 48 h, read-out: GI
Method in brief: (§1)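 NCI-60 primary one-dose screen run at the US NCI, with human tumour lines from nine cancer types. Compound added once at 10^-5 M, followed by 48 h incubation. End point was sulforhodamine B protein staining read spectrophotometrically. Result given as percent growth of treated cells against untreated controls, reported as % growth inhibition.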

SMILES | inhibition of growth at 10 µM [%]
Cc1ccc(C(=O)Nc2ccc(Cl)cc2C(=O)Nc2ccccn2)cc1 | 11

Tested on: SNB-19
Experiment: Growth inhibition of human SNB19 cells at 10 uM after 48 hrs by SRB assay
Format: functional
Conditions: SNB-19, 48 h, read-out: GI
Method in brief: as §1

SMILES | inhibition of growth at 10 µM [%]
Cc1ccc(C(=O)Nc2ccc(Cl)cc2C(=O)Nc2ccccn2)cc1 | < 10

Tested on: Malme-3M
Experiment: Growth inhibition of human MALME-3M cells at 10 uM after 48 hrs by SRB assay
Format: functional
Conditions: read-out: GI
Method in brief: as §1

SMILES | inhibition of growth at 10 µM [%]
Cc1ccc(C(=O)Nc2ccc(Cl)cc2C(=O)Nc2ccccn2)cc1 | < 10

Tested on: COLO 205
Experiment: Growth inhibition of human COLO205 cells at 10 uM after 48 hrs by SRB assay
Format: functional
Conditions: COLO 205, 48 h, read-out: GI
Method in brief: (§2)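 NCI primary one-dose screen. A single concentration of 10^-5 M was added to the cell culture, followed by 48 h incubation and an SRB protein-dye endpoint read spectrophotometrically. Results are growth percentage relative to untreated control cells, reported as % growth inhibition.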

SMILES | inhibition of growth at 10 µM [%]
Cc1ccc(C(=O)Nc2ccc(Cl)cc2C(=O)Nc2ccccn2)cc1 | < 10

Tested on: RPMI-8226
Experiment: Growth inhibition of human RPMI8226 cells at 10 uM after 48 hrs by SRB assay
Format: functional
Conditions: RPMI-8226, 48 h, read-out: GI
Method in brief: as §1

SMILES | inhibition of growth at 10 µM [%]
Cc1ccc(C(=O)Nc2ccc(Cl)cc2C(=O)Nc2ccccn2)cc1 | 15

Tested on: IGROV-1
Experiment: Growth inhibition of human IGROV1 cells at 10 uM after 48 hrs by SRB assay
Format: functional
Conditions: IGROV-1, 48 h, read-out: GI
Method in brief: as §1

SMILES | inhibition of growth at 10 µM [%]
Cc1ccc(C(=O)Nc2ccc(Cl)cc2C(=O)Nc2ccccn2)cc1 | 14

Tested on: not listed separately
Experiment: Growth inhibition of human LOXIMVI cells at 10 uM after 48 hrs by SRB assay
Format: functional
Conditions: LOX IMVI, read-out: GI
Method in brief: as §1

SMILES | inhibition of growth at 10 µM [%]
Cc1ccc(C(=O)Nc2ccc(Cl)cc2C(=O)Nc2ccccn2)cc1 | < 10

Tested on: PC-3
Experiment: Growth inhibition of human PC3 cells at 10 uM after 48 hrs by SRB assay
Format: functional
Conditions: PC-3, 48 h, read-out: GI
Method in brief: as §1

SMILES | inhibition of growth at 10 µM [%]
Cc1ccc(C(=O)Nc2ccc(Cl)cc2C(=O)Nc2ccccn2)cc1 | 23

Tested on: SR
Experiment: Growth inhibition of human SR cells at 10 uM after 48 hrs by SRB assay
Format: functional
Conditions: read-out: GI
Method in brief: as §1

SMILES | inhibition of growth at 10 µM [%]
Cc1ccc(C(=O)Nc2ccc(Cl)cc2C(=O)Nc2ccccn2)cc1 | < 10

Tested on: HCT-116
Experiment: Growth inhibition of human HCT116 cells at 10 uM after 48 hrs by SRB assay
Format: functional
Conditions: HCT-116, 48 h, read-out: GI
Method in brief: as §1

SMILES | inhibition of growth at 10 µM [%]
Cc1ccc(C(=O)Nc2ccc(Cl)cc2C(=O)Nc2ccccn2)cc1 | < 10

Tested on: MDA-MB-231
Experiment: Growth inhibition of human MDA-MB-231 cells at 10 uM after 48 hrs by SRB assay
Format: functional
Conditions: MDA-MB-231, 48 h, read-out: GI
Method in brief: as §1

SMILES | inhibition of growth at 10 µM [%]
Cc1ccc(C(=O)Nc2ccc(Cl)cc2C(=O)Nc2ccccn2)cc1 | < 10

Tested on: not listed separately
Experiment: Growth inhibition of human HCC2998 cells at 10 uM after 48 hrs by SRB assay
Format: functional
Conditions: HCC 2998, 48 h, read-out: GI
Method in brief: as §1

SMILES | inhibition of growth at 10 µM [%]
Cc1ccc(C(=O)Nc2ccc(Cl)cc2C(=O)Nc2ccccn2)cc1 | < 10

Tested on: TK-10
Experiment: Growth inhibition of human TK10 cells at 10 uM after 48 hrs by SRB assay
Format: functional
Conditions: TK-10, 48 h, read-out: GI
Method in brief: as §1

SMILES | inhibition of growth at 10 µM [%]
Cc1ccc(C(=O)Nc2ccc(Cl)cc2C(=O)Nc2ccccn2)cc1 | < 10

Tested on: 786-0
Experiment: Growth inhibition of human 786-0 cells at 10 uM after 48 hrs by SRB assay
Format: functional
Conditions: 786-0, 48 h, read-out: GI
Method in brief: as §2

SMILES | inhibition of growth at 10 µM [%]
Cc1ccc(C(=O)Nc2ccc(Cl)cc2C(=O)Nc2ccccn2)cc1 | < 10

Tested on: not listed separately
Experiment: Growth inhibition of human OVCAR4 cells at 10 uM after 48 hrs by SRB assay
Format: functional
Conditions: OVCAR-4, 48 h, read-out: GI
Method in brief: as §1

SMILES | inhibition of growth at 10 µM [%]
Cc1ccc(C(=O)Nc2ccc(Cl)cc2C(=O)Nc2ccccn2)cc1 | 22

Tested on: not listed separately
Experiment: Growth inhibition of human RXF393 cells at 10 uM after 48 hrs by SRB assay
Format: functional
Conditions: RXF 393, 48 h, read-out: GI
Method in brief: as §1

SMILES | inhibition of growth at 10 µM [%]
Cc1ccc(C(=O)Nc2ccc(Cl)cc2C(=O)Nc2ccccn2)cc1 | < 10

Tested on: NCI-H460
Experiment: Growth inhibition of human NCI-H460 cells at 10 uM after 48 hrs by SRB assay
Format: functional
Conditions: NCI-H460, 48 h, read-out: GI
Method in brief: as §1

SMILES | inhibition of growth at 10 µM [%]
Cc1ccc(C(=O)Nc2ccc(Cl)cc2C(=O)Nc2ccccn2)cc1 | < 10

Tested on: SN12C
Experiment: Growth inhibition of human SN12C cells at 10 uM after 48 hrs by SRB assay
Format: functional
Conditions: read-out: GI
Method in brief: as §1

SMILES | inhibition of growth at 10 µM [%]
Cc1ccc(C(=O)Nc2ccc(Cl)cc2C(=O)Nc2ccccn2)cc1 | < 10

Tested on: NCI-H322M
Experiment: Growth inhibition of human NCI-H322M cells at 10 uM after 48 hrs by SRB assay
Format: functional
Conditions: read-out: GI
Method in brief: as §1

SMILES | inhibition of growth at 10 µM [%]
Cc1ccc(C(=O)Nc2ccc(Cl)cc2C(=O)Nc2ccccn2)cc1 | < 10
